Values after ≈ are worked out from the molar mass of the structure shown.
Experiments:
Assay type in all cases: functional
Cryptococcus neoformans = assay: Antifungal activity against Cryptococcus neoformans after 2 to 7 days by serial plate dilution method
Outline: (§1)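 Compounds dissolved as DMSO stocks and serially diluted in RPMI 1640 buffered with MOPS, giving final concentrations of 128–0.25. Individual fungal inoculum added to each well. Incubated in triplicate at 37 °C for 2–7 days. MIC read as the lowest concentration with no visible growth. Amphotericin B and fluconazole served as positive controls.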

Mucor racemosus = assay: Antifungal activity against Mucor racemosus after 2 to 7 days by serial plate dilution method
Candida albicans = assay: Antifungal activity against Candida albicans after 2 to 7 days by serial plate dilution method; outline: as §1
Epidermophyton floccosum = assay: Antifungal activity against Epidermophyton floccosum after 2 to 7 days by serial plate dilution method; outline: as §1
Nannizzia gypsea = assay: Antifungal activity against Microsporum gypseum after 2 to 7 days by serial plate dilution method; outline: as §1

Structure (SMILES) | MIC (Cryptococcus neoformans) [mg/L] | MIC (Mucor racemosus) [mg/L] | MIC (Candida albicans) [mg/L] | MIC (Epidermophyton floccosum) [mg/L] | MIC (Nannizzia gypsea) [mg/L]
OC(Cn1cncn1)(Cn1cncn1)c1ccc(F)cc1F [FLUCONAZOLE] | 8 (≈ 26.1 µM) | 32 (≈ 104 µM) | 32 (≈ 104 µM) | 32 (≈ 104 µM) | 64 (≈ 209 µM)
Cc1cc2c(cc1F)SC(c1c[nH]c3ccccc13)CC2=O (stereo not given) | 64 (≈ 206 µM) | 128 (≈ 411 µM) | > 128 | 64 (≈ 206 µM) | 64 (≈ 206 µM)
Cc1cccc2c1SC(c1cn(C)c3ccccc13)CC2=O (stereo not given) | 32 (≈ 104 µM) | 64 (≈ 208 µM) | 128 (≈ 416 µM) | 64 (≈ 208 µM) | 32 (≈ 104 µM)
O=C1CC(c2c[nH]c3ccc(Cl)cc23)Sc2ccc(Cl)cc21 (stereo not given) | 4 (≈ 11.5 µM) | 8 (≈ 23 µM) | 64 (≈ 184 µM) | 8 (≈ 23 µM) | 16 (≈ 45.9 µM)
Cc1cc(C)c2c(c1)C(=O)CC(c1c[nH]c3ccc(O)cc13)S2 (stereo not given) | 16 (≈ 49.5 µM) | 32 (≈ 98.9 µM) | 64 (≈ 198 µM) | 16 (≈ 49.5 µM) | 16 (≈ 49.5 µM)
C[C@@H]1[C@H](O)[C@@H](C)/C=C/C=C/C=C/C=C/C=C/C=C/C=C/[C@H](O[C@@H]2O[C@H](C)[C@@H](O)[C@H](N)[C@@H]2O)C[C@@H]2O[C@](O)(C[C@@H](O)C[C@@H](O)[C@H](O)CC[C@@H](O)C[C@@H](O)CC(=O)O[C@H]1C)C[C@H](O)[C@H]2C(=O)O [AMPHOTERICIN B] | 4 (≈ 4.33 µM) | 4 (≈ 4.33 µM) | 2 (≈ 2.16 µM) | 2 (≈ 2.16 µM) | 2 (≈ 2.16 µM)
O=C1CC(c2c[nH]c3ccc(O)cc23)Sc2c(F)cccc21 (stereo not given) | 8 (≈ 25.5 µM) | 16 (≈ 51.1 µM) | 16 (≈ 51.1 µM) | 4 (≈ 12.8 µM) | 16 (≈ 51.1 µM)
Cn1cc(C2CC(=O)c3cccc(Cl)c3S2)c2ccccc21 (stereo not given) | 64 (≈ 195 µM) | 32 (≈ 97.6 µM) | 32 (≈ 97.6 µM) | 32 (≈ 97.6 µM) | 32 (≈ 97.6 µM)
O=C1CC(c2c[nH]c3ccccc23)Sc2ccc(Cl)cc21 (stereo not given) | 32 (≈ 102 µM) | 64 (≈ 204 µM) | 64 (≈ 204 µM) | 32 (≈ 102 µM) | 64 (≈ 204 µM)
Cn1cc(C2CC(=O)c3cc(Cl)ccc3S2)c2ccccc21 (stereo not given) | 128 (≈ 390 µM) | 32 (≈ 97.6 µM) | 64 (≈ 195 µM) | 128 (≈ 390 µM) | 128 (≈ 390 µM)
Cc1cc(C)c2c(c1)C(=O)CC(c1c[nH]c3ccc(Cl)cc13)S2 (stereo not given) | 16 (≈ 46.8 µM) | 32 (≈ 93.6 µM) | 32 (≈ 93.6 µM) | 16 (≈ 46.8 µM) | 16 (≈ 46.8 µM)
O=C1CC(c2c[nH]c3ccccc23)Sc2c(F)cccc21 (stereo not given) | 16 (≈ 53.8 µM) | 32 (≈ 108 µM) | 32 (≈ 108 µM) | 8 (≈ 26.9 µM) | 8 (≈ 26.9 µM)
O=C1CC(c2c[nH]c3ccccc23)Sc2ccc(F)cc21 (stereo not given) | 64 (≈ 215 µM) | 32 (≈ 108 µM) | 128 (≈ 430 µM) | 32 (≈ 108 µM) | 32 (≈ 108 µM)
Cc1cccc2c1SC(c1c[nH]c3ccccc13)CC2=O (stereo not given) | 64 (≈ 218 µM) | 64 (≈ 218 µM) | 64 (≈ 218 µM) | 128 (≈ 436 µM) | 64 (≈ 218 µM)
Cc1ccc2c(c1)C(=O)CC(c1c[nH]c3ccccc13)S2 (stereo not given) | 32 (≈ 109 µM) | 128 (≈ 436 µM) | 128 (≈ 436 µM) | > 128 | > 128
Cc1cc(C)c2c(c1)C(=O)CC(c1c[nH]c3ccccc13)S2 (stereo not given) | 32 (≈ 104 µM) | 128 (≈ 416 µM) | 64 (≈ 208 µM) | 128 (≈ 416 µM) | 64 (≈ 208 µM)
O=C1CC(c2c[nH]c3ccc(Cl)cc23)Sc2c(F)cccc21 (stereo not given) | 4 (≈ 12.1 µM) | 8 (≈ 24.1 µM) | 32 (≈ 96.4 µM) | 4 (≈ 12.1 µM) | 8 (≈ 24.1 µM)

Reference: ChEMBL document CHEMBL3352045, “Ionic liquid catalyzed synthesis of 2-(indole-3-yl)-thiochroman-4-ones and their novel antifungal activities” (2015)
